PMC6360136 (Investigational new drugs, 2018)

Key:
EC46 cells = assay: Cell viability assay; format: cell-based, human; conditions: EC46 primary pancreatic cancer cells, MTT, 48 h
[1] = system: EC68, EC46 and PANC-1 cells; assay: Cell growth MTT assay; format: cell-based, human; conditions: in vitro studies, Fig. 1, MTT 48 h
In short: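 PANC-1 and primary patient-derived pancreatic cancer lines EC46 and EC68 were grown in DMEM/F-12K (1:1) with 10% FBS at 37 °C and 5% CO2. Cells were seeded at 5000/well and attached overnight. They were then exposed for 48 h to the test compound at various concentrations or to EtOH solvent control. Viability was read by MTT, and curves were fitted by nonlinear regression.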

[2] = system: VEGF-A secretion in PANC-1 and EC46 cells; assay: VEGF-A AlphaLISA; format: cell-based, human; conditions: 12 h
[3] = system: orthotopic pancreatic patient-derived xenograft (PDX) tumor; assay: In vivo efficacy study in orthotopic pancreatic PDX mouse model; conditions: 0.25 mg/kg i.p. every other day, NSG mice
In short: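 A surgically resected human pancreatic ductal adenocarcinoma was expanded as 3 × 3 mm flank implants in female NSG mice and passaged at 2.0 cm. Second-generation tumour was then implanted orthotopically. On postoperative day 45 (palpable, 3–4 mm), mice were randomised to test compound 0.25 mg/kg i.p. or DMSO control every other day until endpoint. Diameter was measured by calipers and ultrasound every 3–5 days and volume calculated from it. Analysis used repeated-measures two-way ANOVA with Sidak tests.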

[4] = system: orthotopic pancreatic PDX tumor; assay: Ki-67 staining of PDX tumors; format: in vivo, NSG mice; conditions: PDX tumors at euthanasia, 0.25 mg/kg i.p. every other day, vs vehicle
In short: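 Orthotopic PDX mice received test compound 0.25 mg/kg i.p. or DMSO every other day. At endpoint, tumours were formalin-fixed and paraffin-embedded, and 5 micron sections were cut. Sections were stained for Ki-67 (proliferation) or by TUNEL (apoptosis). Ki-67 was scored as the average number of positive cells per high-power field by image analysis.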

SMILES: CC[C@H](C)[C@@H]1C(=O)N2CCC[C@@H]2C(=O)O[C@H](C(C)(C)C)C[C@@H](C)C[C@@H](O)C(C)(C)C2=N[C@H](CCC(=O)N[C@@H](Cc3ccc(OC)cc3)C(=O)N(C)[C@@H](C)C(=O)N1C)CS2 [Apra S10, apratoxin S10]
- GI50 (EC46 cells): 0.32 nM
- concentration required to achieve the maximal response [1]: around 50 nM
- concentration required to achieve the maximal response (minimum effective concentration) [1]: ~40 ng/mL
- effect on VEGF-A secretion [2]: inhibited the secretion of VEGF-A at low nanomolar to subnanomolar concentrations
- tumor growth (tumor volume) [3]: significantly retarded tumor growth
- decrease in the number of cells undergoing proliferation (Ki-67) [4]: > 50%
